CHO parental Ca = ATP-evoked calcium signal inhibitors, parental CHO, primary screen, counter-screen for OX1R antagonist project, cell-based, fluorescence, Fluo-8 calcium dye | parental CHO-K1, ATP-induced calcium, Fluo-8 fluorescence | inhibition, % at 5.6 µM | hit rate 0.63% among 330,000 | AID 463079, 2010;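 active = inhibition above that plate's mean sample inhibition plus 3 SD, cut at about 26% in these data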;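 also: 0% = ATP-challenged DMSO wells and 100% = DMSO wells without ATP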
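Material: Parental CHO cells | Reagent: ATP | Compound dosing: Single nominal dose of 5.6 µM per compound | Detection: Intracellular calcium via Fluo-8 no-wash fluorescent dye | Read-out: % inhibition of ATP-induced calcium mobilization | Benchmarks: Low control ATP plus DMSO, high control DMSO only | Replicates: Singlicate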
OX1R antag-1 = antagonists of human orexin 1 receptor (OX1R). OX1R-expressing cells, FRET antagonist read-out. inhibition, % at 6.6 µM. hit rate 1.8% among 330,000. AID 485270, 2010; in the data active = inhibition mostly above about 38%, no sharp cut-off; inactive = mostly below about 40%;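 also: 0% = agonist challenge alone and 100% = reference antagonist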
TAAR1 antag = human TAAR1 antagonists, primary screen, Fluo-8 calcium fluorescence, CHO RD-HGA16 cells; inhibition, % at 3 µM; hit rate 1.5% among 360,000; antagonist; Trace amine-associated receptor 1 (Homo sapiens), Q96RJ0;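 active = inhibition above a per-plate cutoff, the mean inhibition of test compounds on that plate plus 3 SD, cut at about 49% in these data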;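 also: 0% = DMSO plus EC80 beta-PEA response and 100% = DMSO alone without agonist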
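Material: CHO RD-HGA16 cells bearing hTAAR1; compound dosing: one-point dosing, 3 µM nominal final; schedule: dye loading 75 min at 37 °C, then 30 min room temperature; measured by: calcium fluorescence with Fluo-8; control set: vehicle and agonist controls; replication: n of 1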
OX1R antag-2 = OX1R (HCRTR1) antagonists, primary screen, fluorescence, CHO/OX1R cells, Fluo-8 calcium, orexin A; hit rate 0.43% among 330,000; Fluo-8 calcium fluorescence; inhibition, % at 5 µM;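 active = inhibition above its plate's threshold, mean inhibition of all tested compounds on the plate plus 3 SD, cut at about 37% in these data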;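 also: 0% = orexin A challenge wells and 100% = SB-334867-A antagonist wells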
GPR7 antagonist = GPR7 receptor antagonists, primary screen, cell-based, fluorescence, single concentration | Neuropeptides B/W receptor type 1 (Homo sapiens), P48145 | GPR7-expressing cells, fluorescence antagonist assay | inhibition, % at 4.4 µM | hit rate 1.1% among 290,000; in the data active = inhibition above about 16%, passing the limit was not always enough;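 also: cells stimulated with the agonist NPW; 0% = agonist with vehicle and 100% = vehicle without agonist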
Target sequence (P48145 whole entry, looked up): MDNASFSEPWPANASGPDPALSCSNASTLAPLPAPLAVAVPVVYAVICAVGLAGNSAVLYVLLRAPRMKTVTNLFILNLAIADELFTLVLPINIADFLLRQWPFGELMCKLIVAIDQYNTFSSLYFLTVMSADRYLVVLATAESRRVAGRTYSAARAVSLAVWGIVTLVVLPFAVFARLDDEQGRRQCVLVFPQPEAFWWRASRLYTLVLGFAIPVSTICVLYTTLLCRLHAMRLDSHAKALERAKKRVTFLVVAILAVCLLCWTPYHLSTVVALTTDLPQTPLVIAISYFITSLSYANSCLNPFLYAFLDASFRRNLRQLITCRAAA
TAAR1 agonist = human TAAR1 agonists, primary screen, Fluo-8 calcium fluorescence, CHO RD-HGA16 cells; Trace amine-associated receptor 1 (Homo sapiens), Q96RJ0; activation, % at 3 µM; vehicle wells 0%, saturating PEA agonist 100%; hit rate 0.99% among 360,000;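 active = activation above the mean activation of all test compounds in the run plus 3 SD, cut at about 38% in these data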
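Test system: RD-HGA16 (CHO) cells co-expressing Gα16 and hTAAR1; dosing: one-point dosing at 3 µM (nominal); timing: 17-24 h seeding, 75 min 37 °C dye, 30 min RT; signal: kinetic Fluo-8 calcium fluorescence; read-out basis: % activation relative to PEA EC100 response; controls: DMSO and PEA EC100; replicates: n 1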
TAAR1 ag confirm = human TAAR1 agonists, retest of hits, confirmation, Fluo-8 calcium fluorescence, CHO RD-HGA16 cells; shares compounds with TAAR1 agonist; scaled: DMSO 0%, maximal phenethylamine 100%; activation, % at 3 µM; hit rate 82% among 2,400; AID 651783, 2012;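 active = activation above a cutoff set at the run's mean compound activation plus 3 SD, cut at about 39% in these data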
Ga16 nonsel ag = nonselective calcium mobilization agonists, CHO-Ga16 cells, counter-screen for hTAAR1 agonist project, cell-based, fluorescence, CHO-Ga16 parental line | shares compounds with TAAR1 agonist | Fluo-8 calcium fluorescence; normalized to maximal ATP response, DMSO zero | activation, % at 3 µM | hit rate 50% among 2,400;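 active = activation above the run cutoff, the mean activation over all tested wells plus 3 SD, cut at about 12% in these data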;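 also: 0% = DMSO wells and 100% = maximal ATP response on the peak over basal ratio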
TAAR1 desens = TAAR1 desensitization by agonist hits, confirmation, counter-screen for TAAR1 agonist project, cell-based, fluorescence, tachyphylaxis. shares compounds with TAAR1 agonist. CHO RD-HGA16 hTAAR1, Fluo-8 calcium, beta-PEA response inhibition. inhibition, % at 3 µM. hit rate 46% among 2,400;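 active = inhibition above the run cutoff, the mean inhibition of all test compounds plus 3 SD, cut at about 49% in these data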;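 also: beta-PEA stimulus applied at its EC80; loss of beta-PEA calcium signal after compound pretreatment read as receptor desensitization; 0% = DMSO with beta-PEA at EC80 and 100% = DMSO alone without agonist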
Ga16 nonsel ant = inhibition of ATP-evoked calcium response in CHO-Ga16 cells, counter-screen for TAAR1 agonist project, cell-based, fluorescence; AID 651952, 2012; hit rate 39% among 2,400; inhibition, % at 3 µM; shares compounds with TAAR1 agonist; CHO-Ga16 ATP-induced calcium, Fluo-8 fluorescence;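 active = inhibition above the plate's mean compound inhibition plus 3 SD, computed per plate, cut at about 22% in these data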;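 also: 0% = EC80 ATP with DMSO and 100% = DMSO wells without ATP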
* marks the source's active call; other numbers are inactive results; · = not tested or not shown. Shown are actives, neighbours in structure and some others; about 4.6% of the full set was active somewhere.

SMILES	CHO parental Ca	OX1R antag-1	TAAR1 antag	OX1R antag-2	GPR7 antagonist	TAAR1 agonist	TAAR1 ag confirm	Ga16 nonsel ag	TAAR1 desens	Ga16 nonsel ant
O=[N+]([O-])c1ccc(Nc2ccccc2O)c2nonc12	·	·	-8.5	·	-12.3	4.1	·	·	·	·
Cc1ccc(-c2nc3c4ccccc4ccn3c2Cc2cccc(F)c2)cc1	·	·	-8.7	·	·	3.4	·	·	·	·
CCOC(=O)c1sc2c(c1C)C(c1cccs1)C1=C(CCCC1=O)N2 (centres undefined)	-10.3	22.2	45.1	21.4	4.2	68.3*	45.8*	15.9*	25.1	14.5
COc1ccc(NC(=O)c2cc(Br)c(Br)s2)cn1	-22.0	11.8	28.9	-30.4	-2.8	71.0*	48.5*	42.1*	35.9	10.6
CC1(C(=O)Nc2ccc3nc[nH]c3c2)CCN1C(=O)c1ccccc1CCc1ccccc1 (centres undefined)	·	·	29.6	·	·	8.6	·	·	·	·
COc1ccc(NC(=O)c2cccc(NC(=O)c3ccccc3)c2)c(OC)c1	-17.0	11.6	17.2	-22.5	-9.1	8.0	·	·	·	·
O=C(Nc1ccc(F)cc1)N1CCc2ccccc2C1	-10.4	18.0	-7.6	-11.5	6.0	46.3*	40.8*	1.6	0.4	5.5
CCOC(=O)C1(CC2CCCCO2)CCN(Cc2cc3ccccc3[nH]2)CC1 (centres undefined)	36.3*	8.7	104.8*	52.5*	95.6*	148.6*	113.8*	97.9*	103.8*	95.2*
O=C(O)c1ccccc1C(=O)Nc1ccc(-n2ccc(C(F)(F)F)n2)cc1	-13.6	12.2	-7.9	3.2	-14.2	16.1	·	·	·	·
COc1ccc(-n2c(C)nc3cc(C(=O)NCCN4CCOCC4)ccc32)cc1	-3.1	6.3	2.1	-10.8	-7.6	5.9	·	·	·	·
O=C1C(SCCO)=C(SCCO)C(=O)c2ccccc21	47.8*	67.5*	84.4*	47.5*	·	67.0*	70.8*	49.0*	82.9*	74.0*
O=C(CCNC(=O)c1ccccc1)NNC(=O)c1ccc(F)cc1	10.2	7.3	-12.1	5.1	·	7.5	·	·	·	·
Cc1cc(=O)oc2cc(OCc3c(F)cccc3Cl)ccc12	·	·	-27.6	·	·	0.5	·	·	·	·
c1ccc2c(c1)CCN(c1nc3cc4c(cc3s1)OCCO4)C2	-14.7	28.2	2.7	-25.1	-3.0	56.0*	80.6*	3.0	37.8	9.6
CC(=O)C1CCC2C3CC=C4CC(SC(=N)N)CCC4(C)C3CCC12C (centres undefined)	·	·	80.9*	·	·	83.6*	111.2*	69.4*	90.7*	53.4*
CCC(CO)Oc1cc(NC(=O)Cc2ccccc2)c2ncn(C(C)C)c2c1 (centres undefined)	-0.7	11.2	0.3	-31.4	·	3.0	·	·	·	·
